Experiments:
[1] = molecular target: Integrin alpha-4/beta-1 (Homo sapiens) (UniProt P05556+P13612); experiment: Inhibition of alpha4-beta1 lymphoma cell binding to CHO-VCAM-1 cells.; format: cell-based
[2] = molecular target: T1, Integrin alpha-4/beta-7 (Homo sapiens) (UniProt P13612+P26010); experiment: Ability to inhibit adhesion of alpha4-beta7 integrin expressing 38-beta7 lymphoma cells to chinese hamster ovary (CHO) cells stably transfected with MAdCAM-1; format: cell-based
Procedure, shortened: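 38-β7 lymphoma cells (α4β7+) labelled 30 min at 37 °C with 12 μg/mL H33342, then 8×10^5/mL in buffer with 1.0 mM Ca2+/Mg2+. Preincubated 10 min at 37 °C with peptide at 1 mg/mL final. Allowed to adhere 30 min at 37 °C to confluent MAdCAM-1-transfected CHO monolayers (seeded 24 h before). Nonadherent cells removed by inverse centrifugation. Result given as % of medium control, mean of two experiments.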

[3] = molecular target: T1, Integrin alpha-4/beta-7 (Homo sapiens); experiment: Inhibition of alpha4-beta7 lymphoma cell binding to CHO-VCAM-1 cells.; format: cell-based
[4] = test system: PBL; experiment: Effect on human PBL cell binding to Laminin.; format: cell-based
Procedure, shortened: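 Human PBL labelled with H33342 (12 μg/mL, 30 min, 37 °C), resuspended at 8×10^5/mL with 1.0 mM Ca2+ and Mg2+. Peptides at 1 mg/mL final were preincubated with the cells for 10 min at 37 °C. Cells then adhered 30 min at 37 °C to plates coated 16 h at 4 °C with 2 μg/well laminin (pH 9.4 carbonate). Read-out is % of medium control, mean ± SD of ≥3 experiments.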

[5] = molecular target: T2, Integrin alpha-4/beta-7 (Homo sapiens, UniProt P13612+P26010); experiment: Inhibition of alpha-4-beta-7/MAdCAM interactions; format: protein-complex assay
T2 sequence (P13612 whole entry): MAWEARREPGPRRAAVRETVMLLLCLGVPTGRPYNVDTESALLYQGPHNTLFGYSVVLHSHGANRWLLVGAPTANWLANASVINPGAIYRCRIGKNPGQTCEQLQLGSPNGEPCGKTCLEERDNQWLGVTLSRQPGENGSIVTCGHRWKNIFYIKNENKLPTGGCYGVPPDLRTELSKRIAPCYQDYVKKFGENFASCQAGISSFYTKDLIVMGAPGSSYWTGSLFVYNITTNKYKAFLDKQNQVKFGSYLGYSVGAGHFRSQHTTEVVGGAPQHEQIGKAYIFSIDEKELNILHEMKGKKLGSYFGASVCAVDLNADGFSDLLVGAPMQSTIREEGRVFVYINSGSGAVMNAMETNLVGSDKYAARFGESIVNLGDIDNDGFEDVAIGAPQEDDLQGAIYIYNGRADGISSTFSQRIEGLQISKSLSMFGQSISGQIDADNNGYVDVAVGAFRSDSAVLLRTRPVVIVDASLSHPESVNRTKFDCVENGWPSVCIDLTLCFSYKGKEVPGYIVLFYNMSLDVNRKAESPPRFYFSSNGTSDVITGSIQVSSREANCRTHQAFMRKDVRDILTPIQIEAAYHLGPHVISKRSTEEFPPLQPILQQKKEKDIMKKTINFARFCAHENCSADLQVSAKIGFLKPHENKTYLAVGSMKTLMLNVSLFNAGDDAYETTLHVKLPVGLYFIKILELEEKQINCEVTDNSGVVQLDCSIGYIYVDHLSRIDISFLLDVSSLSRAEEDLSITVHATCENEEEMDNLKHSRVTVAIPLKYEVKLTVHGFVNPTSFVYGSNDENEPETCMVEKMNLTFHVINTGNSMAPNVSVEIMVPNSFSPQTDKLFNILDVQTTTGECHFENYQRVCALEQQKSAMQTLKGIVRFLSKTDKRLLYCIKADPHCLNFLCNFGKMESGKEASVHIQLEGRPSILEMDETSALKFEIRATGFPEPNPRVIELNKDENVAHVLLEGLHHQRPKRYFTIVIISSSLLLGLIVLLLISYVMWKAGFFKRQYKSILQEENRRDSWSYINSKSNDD
T2 sequence (P26010 whole entry): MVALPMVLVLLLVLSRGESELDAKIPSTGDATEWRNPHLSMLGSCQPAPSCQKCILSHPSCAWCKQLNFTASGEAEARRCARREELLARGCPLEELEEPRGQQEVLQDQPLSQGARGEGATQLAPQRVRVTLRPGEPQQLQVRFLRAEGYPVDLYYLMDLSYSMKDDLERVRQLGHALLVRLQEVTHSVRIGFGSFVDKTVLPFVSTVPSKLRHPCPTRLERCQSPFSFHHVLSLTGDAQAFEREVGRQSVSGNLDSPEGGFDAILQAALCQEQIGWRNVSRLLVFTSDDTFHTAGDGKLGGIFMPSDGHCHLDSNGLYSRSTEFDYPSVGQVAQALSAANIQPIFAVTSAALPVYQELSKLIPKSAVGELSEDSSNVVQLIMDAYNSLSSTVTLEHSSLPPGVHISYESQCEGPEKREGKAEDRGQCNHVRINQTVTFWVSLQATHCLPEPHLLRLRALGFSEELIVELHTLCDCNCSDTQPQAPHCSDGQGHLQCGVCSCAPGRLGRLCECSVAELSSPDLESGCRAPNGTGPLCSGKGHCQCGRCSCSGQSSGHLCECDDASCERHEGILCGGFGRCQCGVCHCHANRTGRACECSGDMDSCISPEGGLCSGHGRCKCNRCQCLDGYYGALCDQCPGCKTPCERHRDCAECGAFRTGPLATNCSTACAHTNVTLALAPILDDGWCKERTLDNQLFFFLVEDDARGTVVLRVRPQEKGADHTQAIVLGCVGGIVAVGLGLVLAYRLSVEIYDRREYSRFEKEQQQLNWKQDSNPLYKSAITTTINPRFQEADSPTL
Procedure, shortened: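 Plates carried anti-human IgG capture antibody, then 100 ng MAdCAM-Ig (30 min, room temperature), then were blocked 1 h at 37 °C. H33342-labelled 38-β7 cells (8×10^5/mL, Ca2+/Mg2+ 1.0 mM) were preincubated 10 min at 37 °C with peptide. They adhered 30 min at 37 °C, and unbound cells were spun off inversely at 50g. Values are mean ± SD of ≥3 experiments.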

Structure (SMILES) | Adhesion [1] [%] | Adhesion [2] [%] | Adhesion [3] [%] | IC50 [5] [µM] | Adhesion [4] [%]
CC(C)C[C@@H]1NC(=O)[C@H](Cc2ccc(O)cc2)NC(=O)[C@H]2CCCN2C(=O)[C@H](CC(=O)O)NC(=O)[C@H]([C@@H](C)O)NC(=O)[C@H](CC(=O)O)NC1=O | – | – | – | 308 | –
CC(C)C[C@@H]1NC(=O)[C@H](Cc2ccccc2)NC(=O)[C@H]2CCCN2C(=O)[C@H](C)NC(=O)[C@H]([C@@H](C)O)NC(=O)[C@H](CC(=O)O)NC1=O | – | – | – | 292 | –
CC(C)C[C@H](NC(=O)c1cc2ccccc2cn1)C(=O)N[C@@H](CC(=O)O)C(=O)N[C@H](C(N)=O)[C@@H](C)O | – | – | – | 465 | –
CC(C)C[C@@H]1NC(=O)[C@@H](Cc2ccccc2)NC(=O)[C@H]2CCCN2C(=O)[C@@H](C)NC(=O)[C@H]([C@@H](C)O)NC(=O)[C@@H](CC(=O)O)NC1=O | 109 | 7 | 36 | – | –
CC(C)C[C@@H]1NC(=O)[C@@H](Cc2ccc(O)cc2)NC(=O)[C@H]2CCCN2C(=O)[C@@H](CC(=O)O)NC(=O)[C@H]([C@@H](C)O)NC(=O)[C@@H](CC(=O)O)NC1=O | 78 | 3 | 37 | – | 111
CC(C)C[C@@H]1NC(=O)[C@@H](Cc2ccccc2)NC(=O)[C@H]2CCCN2C(=O)[C@@H](CC(=O)O)NC(=O)[C@H]([C@@H](C)O)NC(=O)[C@@H](CC(=O)O)NC1=O | 72 | 3 | 38 | – | 95
CC(C)C[C@@H]1NC(=O)[C@H](Cc2ccccc2)NC(=O)[C@H]2CCCN2C(=O)[C@H](CC(=O)O)NC(=O)[C@H]([C@@H](C)O)NC(=O)[C@H](CC(=O)O)NC1=O | – | – | – | 163 | –

Now from value to molecule, other results behind:

Adhesion [1] [%] | Adhesion [2] [%] | Adhesion [3] [%] | IC50 [5] [µM] | Structure (SMILES) | Adhesion [4] [%]
108 | 15 | 36 | – | CSCC[C@H]1NC(=O)[C@H]2CCCN2C(=O)[C@@H](CC(=O)O)NC(=O)[C@H]([C@@H](C)O)NC(=O)[C@@H](CC(=O)O)NC(=O)[C@H](CC(C)C)NC1=O | 102
– | – | – | 301 | CC(C)C[C@@H]1NC(=O)[C@H](Cc2c[nH]cn2)NC(=O)[C@H]2CCCN2C(=O)[C@H](CC(=O)O)NC(=O)[C@H]([C@@H](C)O)NC(=O)[C@H](CC(=O)O)NC1=O | –
– | – | – | 317 | CSCC[C@@H]1NC(=O)[C@H]2CCCN2C(=O)[C@H](CC(=O)O)NC(=O)[C@H]([C@@H](C)O)NC(=O)[C@H](CC(=O)O)NC(=O)[C@H](CC(C)C)NC1=O | –
74 | 9 | 27 | – | CC(C)C[C@@H]1NC(=O)[C@@H](Cc2c[nH]cn2)NC(=O)[C@H]2CCCN2C(=O)[C@@H](CC(=O)O)NC(=O)[C@H]([C@@H](C)O)NC(=O)[C@@H](CC(=O)O)NC1=O | 114

Reference: ChEMBL document CHEMBL1134773, “Design and synthesis of potent and selective alpha(4)beta(7) integrin antagonists” (J Med Chem, 2001)
